Source: PubChem
DENV2 CPE rescue: protects cells from dengue virus 2 cytopathic effect. DENV2-infected cells, cytopathic effect rescue, plate reader. CPE inhibition, % at 9.99 µM. hit rate 1.7% among 350,000; in the data active = CPE inhibition above about 20%, passing the limit was not always enough; inconclusive = no clear call, values can overlap the other calls; tested in BHK-21 cells;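 note: 0% = median of neutral control wells and 100% = median of positive control wells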
ERAP1 inh: inhibitors of human ERAP1 aminopeptidase; hit rate 0.15% among 340,000; inhibition, % at 10.7 µM; Q9NZ08; recombinant ERAP1, Leu-AMC fluorescence, 60 min;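 active = mean replicate inhibition of at least 30%, or all replicates individually reaching that 30% level; inactive = mean below 30% and not every replicate reaching it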;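 note: 0% = neutral control wells and 100% = L-leucinethiol positive control wells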
Target sequence (Q9NZ08 whole entry, looked up): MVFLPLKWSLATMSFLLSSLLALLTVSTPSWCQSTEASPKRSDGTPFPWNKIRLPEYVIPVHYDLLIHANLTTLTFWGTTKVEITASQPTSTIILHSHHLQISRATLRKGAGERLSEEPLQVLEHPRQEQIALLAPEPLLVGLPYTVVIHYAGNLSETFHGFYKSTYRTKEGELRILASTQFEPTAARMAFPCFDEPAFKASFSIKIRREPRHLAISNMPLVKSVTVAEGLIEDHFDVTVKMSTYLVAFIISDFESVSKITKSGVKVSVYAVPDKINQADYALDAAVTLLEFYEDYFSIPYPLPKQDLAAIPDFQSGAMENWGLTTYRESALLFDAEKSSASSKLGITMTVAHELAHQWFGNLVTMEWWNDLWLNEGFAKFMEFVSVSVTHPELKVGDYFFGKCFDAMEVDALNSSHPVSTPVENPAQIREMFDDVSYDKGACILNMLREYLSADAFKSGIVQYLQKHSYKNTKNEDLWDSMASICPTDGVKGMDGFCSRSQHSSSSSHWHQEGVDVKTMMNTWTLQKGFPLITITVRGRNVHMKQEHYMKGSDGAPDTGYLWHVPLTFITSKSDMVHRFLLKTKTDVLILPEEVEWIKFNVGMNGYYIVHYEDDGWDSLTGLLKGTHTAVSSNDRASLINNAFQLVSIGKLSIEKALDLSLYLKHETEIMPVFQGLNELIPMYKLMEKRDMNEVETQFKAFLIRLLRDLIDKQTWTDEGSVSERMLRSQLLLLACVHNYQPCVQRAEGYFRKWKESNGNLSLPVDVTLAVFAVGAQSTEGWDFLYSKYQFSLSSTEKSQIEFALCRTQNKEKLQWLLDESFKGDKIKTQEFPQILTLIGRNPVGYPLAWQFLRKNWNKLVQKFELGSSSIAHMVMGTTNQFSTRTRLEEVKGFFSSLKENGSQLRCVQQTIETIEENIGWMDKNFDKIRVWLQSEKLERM
FGF22 binding: FGF22 (human) thermal shift binding; recombinant FGF22 thermal shift, SYPRO orange fluorescence; percent of sucrose octasulfate shift, DMSO zero; activity (Tm shift, normalised), % at 9.99 µM; Q9HCT0; hit rate 1.5% among 340,000;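 active = mean Tm shift, scaled 0 neutral to 100 positive control, at about 1.3% or above, every replicate too, limit read from the data; inconclusive = no clear call, values can overlap the other calls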
E-sel inducer: induces E-selectin expression in human endothelial cells; activation, % at 7.58 µM; P16581; hit rate 0.37% among 260,000; HUVEC E-selectin immunofluorescence imaging; normalized: neutral wells 0, TNF-alpha wells 100; AID 686992;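 active = mean E-selectin-positive cell signal at least 10% of the positive control, reached in at least 60% of replicates, without over 20% cell loss; inconclusive = no rule given, readout overlaps actives, possibly toxicity-flagged; inactive = the rest, including those meeting only one limit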
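Test system – human umbilical vein endothelial cells (HUVEC), E-selectin induction · Input – 3,000 HUVEC seeded per well · Buffer or medium – EGM-2, gelatin · Compound dosing – single-point compound dose · Detection – immunofluorescence imaging · Measure – percent E-selectin-positive cells · Controls – TNF-alpha high, DMSO low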
F508del corr: correctors of CFTR F508del function in bronchial epithelial cells; CFBE cells, YFP halide quenching; stimulated with forskolin plus potentiator P3; % fluorescence drop versus neutral controls; AID 720511; hit rate 0.36% among 350,000; activity (quench increase), % at 7.58 µM;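 active = mean added fluorescence quench of at least 8% versus neutral control, with both replicates also reaching 8%; inconclusive = only one of the mean or replicate conditions met; inactive = mean below 8% and not both replicates reaching 8%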;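 note: cells transiently co-express mutant CFTR-F508del with the halide-sensitive YFP; corrector assay measuring rescue of mutant channel to the surface after 24 h compound exposure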
An asterisk follows results filed as active; ? = inconclusive; nt = no result shown. Shown are actives, neighbours in structure and some others; about 3.7% of the full set was active somewhere.

SMILES	DENV2 CPE rescue	ERAP1 inh	FGF22 binding	E-sel inducer	F508del corr
CC(=O)Oc1ccc(N2C(=O)c3cccc4c([N+](=O)[O-])ccc(c34)C2=O)cc1	-2.5	0.3	-0.6	nt	32.0*
C[C@H]1CN([C@@H](C)CO)S(=O)(=O)c2ccc(-c3ccncc3)cc2O[C@@H]1CN(C)C(=O)c1ccc2c(c1)OCO2	26.2*	4.3	-0.1	0.3	-0.9
CC=Cc1ccc2n(c1=O)C[C@H]1[C@H](CO)[C@@H](C(=O)NCc3ccc4c(c3)OCO4)[C@@H]2N1C(=O)C1CC1 (mixture of isomers)	-2.4	2.1	0.2	-0.4	-2.4
CN(C(=O)COC(=O)CSc1ccc([N+](=O)[O-])cc1)c1ccccc1	36.1*	1.4	0.1	-0.1	1.6
COc1ccc(NC(=O)Nc2ccc3c(c2)C(=O)N([C@H](C)CO)C[C@H](C)[C@H](CN(C)C(=O)Nc2ccc4c(c2)OCO4)OCCCC[C@@H](C)O3)cc1	40.2*	2.1	-0.1	0.2	-0.3
CC(C)NC(=O)N(C)C[C@H]1Oc2c(NS(=O)(=O)c3cccs3)cccc2C(=O)N([C@@H](C)CO)C[C@H]1C	nt	nt	nt	-0.2	0.6
C[C@H](O)C#Cc1cnc2c(c1)C(=O)N([C@H](C)CO)C[C@H](C)[C@H](CN(C)C(=O)CC1CC1)O2	-3.1	-0.5	-0.1	-0.9	0.9
COc1ccc(NC(=O)N(C)C[C@H]2Oc3cc(C#CCN(C)C)ccc3S(=O)(=O)N([C@H](C)CO)C[C@H]2C)cc1	-3.5	-2.2	0.0	0.1	-2.9
COc1ccc(CN(C)C[C@H]2Oc3ccc(NC(=O)CCC(F)(F)F)cc3C(=O)N([C@H](C)CO)C[C@@H]2C)cc1	-0.3	1.0	0.0	nt	-2.7
O=C(Nc1cc(F)cc(F)c1)c1sc(Cl)nc1-c1ccccc1	68.2*	1.3	0.0	nt	-0.5
CN(C)C(=O)C[C@@H]1C=C[C@H](NC(=O)NC2CCCCC2)[C@@H](CO)O1	5.1	-3.5	0.1	7.0	-2.9
O=C(C[C@@H]1CC[C@H]2[C@@H](COC[C@@H](O)CN2Cc2cccc(Cl)c2)O1)N1CCOCC1	89.7*	0.6	0.0	0.0	2.3
O=C(c1ccc(F)cc1)N1CC(=O)N2[C@H](CO)[C@H](c3ccc(-c4ccccc4)cc3)[C@@H]2C1	5.2	2.4	nt	0.0	3.3
C/C=C/c1ccc([C@@H]2[C@H](CO)N3CCCCN(S(=O)(=O)c4ccccc4)C[C@@H]23)cc1	10.3	-0.5	0.1	-0.2	31.4*
Cc1nnc(SCC(=O)N(C2CCCCC2)C2CCS(=O)(=O)C2)n1N (configuration not stated)	34.9*	-0.2	-0.3	nt	-0.5
CCN(CC)C(=O)Cn1cc(C(=O)C(=O)N2CCN(C)CC2)c2ccccc21	?	-7.1	-0.1	0.0	-1.4
Fc1ccc(COc2ccc3ccccc3c2CNc2nn[nH]n2)cc1	-3.6	1.4	0.4	nt	-0.2
COc1ccccc1C(=O)N1C[C@H]2[C@@H](c3ccccc31)[C@@H](CO)N2C(=O)C1CCOCC1	-10.5	0.8	-0.1	-0.2	-1.3
CC(C)(C)C1COc2ccccc2N1C(=O)c1cccc(Cl)c1 (configuration not stated)	15.6	-0.5	-0.3	2.6	9.5*
Cc1noc(C)c1NC(=O)N(C)C[C@H]1Oc2ccc(NC(=O)Nc3cccc4ccccc34)cc2CC(=O)N([C@H](C)CO)C[C@@H]1C	2.6	-0.5	-0.7	0.1	-1.7
C[C@@H]1CCCCO[C@H](CN(C)C(=O)c2ccccc2)[C@@H](C)CN([C@@H](C)CO)C(=O)c2cc(NC(=O)Nc3ccc4c(c3)OCO4)ccc2O1	22.5*	-4.5	-0.4	0.0	-0.2
COc1cccc(-c2cc3nc(-c4ccccc4)cc(=O)n3[nH]2)c1	8.0	2.0	-0.3	-0.1	11.6*
CC=Cc1ccc2n(c1=O)C[C@@H]1[C@@H](CO)[C@H](C(=O)NCC)N(C(=O)CC3CC3)[C@H]21 (mixture of isomers)	-1.2	0.8	0.0	-1.4	nt
Cc1onc(-c2ccccc2)c1C(=O)NN=Cc1cc(Cl)cc(Cl)c1O	-6.4	-18.2	0.2	-0.2	-0.2
CC(=O)NCC(=O)NC1CCCc2c1cnn2-c1ccc(C(C)(C)C)cc1 (configuration not stated)	30.7*	-2.1	-0.2	0.1	-2.4
Cc1noc(C)c1NC(=O)Nc1ccc2c(c1)C(=O)N([C@H](C)CO)C[C@H](C)[C@H](CN(C)C(=O)CCCN(C)C)OCCCC[C@H](C)O2	-1.5	-0.1	-0.6	-0.1	5.0
